For experiment [1], the target named is Kappa-type opioid receptor (Rattus norvegicus, UniProt P34975). Nature of the experiment: Displacement of [3H]U69593 from rat KOR expressed in CHO cells. It is filed as cell-based.
Experiment [2] can be described thus: Selectivity ratio of Ki for displacement of [3H]U69593 from rat KOR expressed in CHO cells to Ki for displacement of [3H]DAMGO from MOR in HEK293 cells. It is filed as cell-based. (In general: Displacement assays read how much labelled ligand stays bound in the presence of the test substance.)
For experiment [3], the species on record is Homo sapiens. Nature of the experiment: Selectivity ratio of Ki for displacement of [3H]DPDPE from human DOR expressed in CHO cells to Ki for displacement of [3H]DAMGO from MOR in HEK293 cells. The format is cell-based.
Experiment [4] concerns the target T1, Mu-type opioid receptor (Homo sapiens, UniProt P35372). In words: Displacement of [3H]DAMGO from MOR in HEK293 cells. The format is cell-based.
The target in experiment [5] is Delta-type opioid receptor (Homo sapiens, UniProt P41143). Nature of the experiment: Displacement of [3H]DPDPE from human DOR expressed in CHO cells. The format is cell-based.
Chain of Delta-type opioid receptor (P41143 whole entry): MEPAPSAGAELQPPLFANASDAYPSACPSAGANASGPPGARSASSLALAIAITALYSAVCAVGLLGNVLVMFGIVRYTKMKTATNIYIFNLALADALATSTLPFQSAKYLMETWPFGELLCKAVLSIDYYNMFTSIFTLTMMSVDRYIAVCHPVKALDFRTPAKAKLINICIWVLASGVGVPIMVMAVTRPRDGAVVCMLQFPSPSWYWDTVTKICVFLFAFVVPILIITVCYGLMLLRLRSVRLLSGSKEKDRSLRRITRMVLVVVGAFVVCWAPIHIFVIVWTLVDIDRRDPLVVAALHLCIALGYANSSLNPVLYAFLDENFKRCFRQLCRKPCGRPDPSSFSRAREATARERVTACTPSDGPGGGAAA
Experiment [6] concerns the target Mu-type opioid receptor (Cavia porcellus) (UniProt P97266). In words: Agonist activity at MOR in Dunkin-Hartley guinea pig ileum assessed as inhibition of electrically-evoked contractions. The format is tissue-based. The essentials: (§1)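 Guinea-pig ileum strips held under a 2 g load and equilibrated for 60 min. Contractions were evoked by transmural single pulses (0.1 Hz, 0.3 ms, 200 mA), followed by a further 60–90 min equilibration with repeated Krebs changes. Compound was added cumulatively, at least 5 min per step. Inhibition was expressed as percentage change from baseline, with EC50 from non-linear curve fitting (n = 6–8).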

Experiment [7] concerns Mus musculus. In words: Antinociceptive activity in CB1 mouse assessed as increase in tail flick latency at 5 mg/kg, ip up to 90 mins. The format is functional, organism-based. For orientation: In hot-plate and tail-flick tests a longer latency is read as antinociception.
The subject of experiment [8] is Mus musculus. Nature of the experiment: Antinociceptive activity in CB1 mouse assessed as increase in tail flick latency at 5 mg/kg, ip after 60 mins. The format is functional, organism-based.
In experiment [9] the target is Mu-type opioid receptor (Cavia porcellus) (UniProt P97266). In words: Agonist activity at MOR in Dunkin-Hartley guinea pig ileum assessed as inhibition of electrically-evoked contractions in presence of mu-opioid receptor agonist DAMGO. It is filed as tissue-based. The essentials:
as §1

The target is the same in experiment [10]. Nature of the experiment: Agonist activity at MOR in Dunkin-Hartley guinea pig ileum assessed as inhibition of electrically-evoked contractions in presence of mu-opioid receptor antagonist naloxonazine. The format is tissue-based. The essentials:
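Electrically stimulated guinea-pig ileum strips (2 g load; single pulses 0.1 Hz, 0.3 ms, 200 mA) were tested with naloxonazine present at 10^-6 M. Agonist was added cumulatively, at least 5 min apart, after 60–90 min equilibration in Krebs. Response was taken as percentage inhibition from baseline, with EC50 by non-linear fitting (n = 6–8).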

Experiment [11] relates to Mus musculus. In words: Antinociceptive activity in CB1 mouse assessed as increase in tail flick latency at 5 mg/kg, ip administered 45 mins post naloxone challenge measured up to 90 mins in presence of naloxone. It is filed as functional, organism-based. The essentials: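 Naloxone was given at 3 mg/kg ip, 45 min before 5 mg/kg ip test compound, in male Swiss CB1 mice (25–30 g). Infrared tail-flick latency (lower third of tail, 10 s cutoff, baseline mean of three readings) was measured at 30, 60 and 90 min post-injection (n = 8).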

The target of experiment [12] is Mu-type opioid receptor (Cavia porcellus) (UniProt P97266). In words: Agonist activity at MOR in Dunkin-Hartley guinea pig ileum assessed as inhibition of electrically-evoked contractions in presence of kappa-opioid receptor antagonist norBNI. The format is tissue-based. In a few lines:
as §1

Experiment [13] has as its system Mus musculus. Nature of the experiment: Antinociceptive activity in ip dosed CB1 mouse assessed as increase in tail flick latency after 30 mins. The format is functional, organism-based.
Experiment [14] concerns the target Mu-type opioid receptor (Cavia porcellus) (UniProt P97266). In words: Agonist activity at MOR in Dunkin-Hartley guinea pig ileum assessed as inhibition of electrically-evoked contractions in presence of opioid receptor antagonist naloxone. It is filed as tissue-based. In a few lines: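 Cumulative concentration–response curves were run on electrically stimulated guinea-pig ileum strips (2 g load; 0.1 Hz, 0.3 ms, 200 mA) with a single naloxone concentration of 10^-6 M. […]. Contractions were scored as percentage change from baseline.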

The species named for experiment [15] is Homo sapiens. In words: Selectivity ratio of Ki for displacement of [3H]Diprenorphine from human KOR expressed in HEK293 cell membranes to Ki for displacement of [3H]Diprenorphine from human MOR expressed in HEK293 cell membranes.
Experiment [16] concerns the target Kappa-type opioid receptor (Homo sapiens, UniProt P41145). Nature of the experiment: Displacement of [3H]Diprenorphine from human KOR expressed in HEK293 cell membranes by liquid scintillation counting.
The target in experiment [17] is T1, Mu-type opioid receptor. Nature of the experiment: Displacement of [3H]Diprenorphine from human MOR expressed in HEK293 cell membranes by liquid scintillation counting.

Here are results for nine compounds from ChEMBL document CHEMBL4428114, “An LP1 analogue, selective MOR agonist with a peculiar pharmacological profile, used to scrutiny the ligand binding domain” (Bioorg Med Chem, 2016).

Structures are written as SMILES. Activity calls are given as the source filed them.

Chain of Mu-type opioid receptor (Cavia porcellus) (P97266 whole entry): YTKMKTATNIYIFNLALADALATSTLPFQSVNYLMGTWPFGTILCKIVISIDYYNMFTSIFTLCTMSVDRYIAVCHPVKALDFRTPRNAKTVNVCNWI
Chain of Kappa-type opioid receptor (Rattus norvegicus, UniProt P34975) (P34975 whole entry): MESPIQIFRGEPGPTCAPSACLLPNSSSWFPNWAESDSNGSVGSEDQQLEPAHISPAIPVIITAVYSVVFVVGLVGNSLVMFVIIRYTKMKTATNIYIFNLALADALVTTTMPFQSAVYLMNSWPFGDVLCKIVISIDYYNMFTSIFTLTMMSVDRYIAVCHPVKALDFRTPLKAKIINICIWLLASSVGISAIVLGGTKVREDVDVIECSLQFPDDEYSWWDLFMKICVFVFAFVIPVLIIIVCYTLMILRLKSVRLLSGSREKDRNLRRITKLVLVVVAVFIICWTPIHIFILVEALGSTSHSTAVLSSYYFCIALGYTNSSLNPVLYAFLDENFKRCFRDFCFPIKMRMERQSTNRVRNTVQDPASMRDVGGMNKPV
T1 sequence (P35372 whole entry): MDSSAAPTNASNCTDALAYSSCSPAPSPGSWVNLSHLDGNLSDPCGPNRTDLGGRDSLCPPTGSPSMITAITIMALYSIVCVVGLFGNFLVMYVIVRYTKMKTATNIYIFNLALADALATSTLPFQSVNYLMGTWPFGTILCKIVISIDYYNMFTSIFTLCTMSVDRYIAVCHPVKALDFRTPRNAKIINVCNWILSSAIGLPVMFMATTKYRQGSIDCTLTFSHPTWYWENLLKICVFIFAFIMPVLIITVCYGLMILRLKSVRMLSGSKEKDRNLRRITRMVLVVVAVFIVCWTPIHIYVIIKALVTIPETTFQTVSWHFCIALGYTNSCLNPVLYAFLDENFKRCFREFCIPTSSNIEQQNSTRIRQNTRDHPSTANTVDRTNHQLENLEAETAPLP
Chain of Kappa-type opioid receptor (Homo sapiens, UniProt P41145) (P41145 whole entry): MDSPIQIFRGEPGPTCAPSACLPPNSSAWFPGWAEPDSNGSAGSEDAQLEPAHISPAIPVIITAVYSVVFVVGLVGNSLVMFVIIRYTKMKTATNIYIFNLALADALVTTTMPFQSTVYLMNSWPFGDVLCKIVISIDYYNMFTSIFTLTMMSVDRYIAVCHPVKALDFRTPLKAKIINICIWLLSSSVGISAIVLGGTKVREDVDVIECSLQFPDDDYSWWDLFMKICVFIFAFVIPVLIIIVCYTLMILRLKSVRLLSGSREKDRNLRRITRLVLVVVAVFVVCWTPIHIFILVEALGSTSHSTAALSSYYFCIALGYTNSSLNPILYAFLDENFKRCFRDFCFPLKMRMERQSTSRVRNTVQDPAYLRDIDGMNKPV

For orientation: Ki means the dissociation constant of the complex between target and ligand, obtained from inhibition or displacement. Lower therefore signals tighter binding. As for `C[C@H]1[C@H]2Cc3ccc(O)cc3[C@]1(C)CCN2CCC(=O)Nc1ccccc1`, the affinity in experiment [1] corresponds to a Ki of 110 nM. For the same compound, the results for the Ratio Ki (in experiment [2]; in the experiment listed under Homo sapiens [3]) were 132 and 33.8, respectively.
Take `C[C@H]1[C@H]2Cc3ccc(O)cc3[C@]1(C)CCN2CCC(=O)N(C)C(c1ccccc1)c1ccccc1`: the Ki turned out to be 160 nM on Mu-type opioid receptor [4], 370 nM in experiment [1] and 1400 nM in experiment [5]. The Ratio Ki in experiment [2] came out at 2.31; in the experiment filed under Homo sapiens [3] it was 8.75. For the same compound, in experiment [6], the pD2 was found to be 5.7.
For the compound `CN1CC[C@]23c4c5ccc(O)c4O[C@H]2[C@@H](O)C=C[C@H]3[C@H]1C5`, the outcome in the experiment with Mus musculus [7] and in the experiment with Mus musculus [8] was Active.
With `C[C@H]1[C@H]2Cc3ccc(O)cc3[C@]1(C)CCN2CCC(=O)NCC(c1ccccc1)c1ccccc1`, the pD2 was determined as 7 in experiment [9]; 6.5 in experiment [10]; 6.9 in experiment [12]; 6.8 in [6]; 6.4 in [14]. Further, the Ki worked out at 0.5 nM on Mu-type opioid receptor [4], 190 nM in experiment [1] and 440 nM in [5]. Further, the result with Mus musculus [11] was inactive. Also, the values for the Ratio Ki (in [2]; in the experiment filed under Homo sapiens [3]) were 380 and 880, respectively. The Activity entry (in the experiment with Mus musculus [13]; in experiment [6]) was “Dose-dependent effect” throughout. Also, the outcome in the experiment with Mus musculus [7] was Active.
On to `C[C@H]1[C@H]2Cc3ccc(O)cc3[C@]1(C)CCN2CCC(=O)N1CCc2ccccc2C1c1ccccc1` (mixture of isomers), for which, at Mu-type opioid receptor [4], the Ki was found to be 96 nM.
As to `C[C@H]1[C@H]2Cc3ccc(O)cc3[C@]1(C)CCN2CCC(=O)N1CCc2ccccc2[C@H]1c1ccccc1`, the Ki on Mu-type opioid receptor [4] was 470 nM; in experiment [1], 1900 nM; in experiment [5], 7900 nM. The results for the Ratio Ki (in [2]; in the experiment listed under Homo sapiens [3]) were 4.04 and 16.8, respectively.
Consider `COc1ccsc1CNCC[C@@]1(c2ccccn2)CCC2(CCCC2)OC1`, for which the Ratio Ki in the experiment filed under Homo sapiens [15] came out at 1670. Besides, the Ki in experiment [16] is below 10 µM; on Mu-type opioid receptor [17], 6 nM.
Turning to `C[C@H]1[C@H]2Cc3ccc(O)cc3[C@]1(C)CCN2CCC(=O)N1CCc2ccccc2[C@@H]1c1ccccc1`, the Ki on Mu-type opioid receptor [4] was found to be 380 nM; in experiment [1], 900 nM; in [5] it was 2900 nM. Also, the values for the Ratio Ki (in experiment [2]; in the experiment filed under Homo sapiens [3]) were 12.5 and 35, respectively.
With `C[C@H]1[C@H]2Cc3ccc(O)cc3[C@]1(C)CCN2CCC(=O)NC(c1ccccc1)c1ccccc1`, the results for the Ki (on Mu-type opioid receptor [4]; in experiment [1]; in experiment [5]) were 84 nM, 680 nM and 2900 nM, respectively. For the same compound, the values for the Ratio Ki (in [2]; in the experiment listed under Homo sapiens [3]) were 8.09 and 34.5, respectively. Further, in [14], the pD2 is 4.1.
